Only some compounds are listed: those with a hit (about 2.8% of all), similar ones and a draw of the others.
EP2 mod = modulates human prostaglandin E2 receptor EP2 signaling. P43116. EP2-expressing cells, cAMP HTRF FRET, PGE2 co-stimulation. induction, % at 25 µM. 0.83% of 260,000 active;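 active = compounds whose cAMP rise, as percent of the full-agonist control response, exceeds 60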;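 note: rat C6 glioma line stably carrying human EP2 under a CMV promoter; the protocol text gives 20 µM as final concentration; 100% = response of wells given 1 µM PGE2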
Target sequence (P43116 whole entry, looked up): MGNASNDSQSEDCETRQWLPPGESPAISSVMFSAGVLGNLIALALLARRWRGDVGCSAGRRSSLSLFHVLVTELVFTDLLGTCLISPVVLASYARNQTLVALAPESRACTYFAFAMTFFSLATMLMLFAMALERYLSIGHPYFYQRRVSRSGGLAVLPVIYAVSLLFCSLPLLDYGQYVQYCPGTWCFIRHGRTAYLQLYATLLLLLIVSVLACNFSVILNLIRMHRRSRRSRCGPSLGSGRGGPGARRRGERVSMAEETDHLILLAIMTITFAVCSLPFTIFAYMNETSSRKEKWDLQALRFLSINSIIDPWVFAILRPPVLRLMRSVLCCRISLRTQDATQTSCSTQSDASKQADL
NPY-Y2 PAM-ag = potentiators or agonists of human neuropeptide Y receptor Y2; P49146; cells expressing NPY-Y2, potentiator/agonist read-out; activation, % at 3.6 µM; 0.45% of 220,000 active; in the data active = activation above about 27%;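 note: cells stimulated with NPY near EC25 plus isoproterenol at EC100; 0% = vehicle plus submaximal agonist and 100% = vehicle plus saturating agonist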
EP2 antag = blocks the human prostaglandin E2 receptor EP2; P43116; C6 glioma cells expressing human EP2, cAMP TR-FRET; cells stimulated with saturating PGE2; inhibition, % at 25 µM; 0.52% of 260,000 active; AID 1422;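 active = percent inhibition above 40 after rounding to a whole number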;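 note: rat C6 glioma host cells with rolipram phosphodiesterase inhibitor present; the protocol text gives 20 µM as final concentration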
NPY Y2 blocker = blocks the human neuropeptide Y Y2 receptor | AID 793 | P49146 | 0.99% of 140,000 active | inhibition, % at 2.7 µM | NPY-Y2 expressing cells, antagonist mode; in the data active = inhibition above about 17%;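 note: 0% = vehicle with agonist challenge and 100% = reference antagonist with challenge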
NPY Y1 blocker = NPY-Y1 (human) receptor antagonism | P25929 | HEK293-CNG Y1 cells, membrane potential fluorescence; NPY at EC95, then isoproterenol | inhibition, % at 3.6 µM | 1% of 200,000 active | AID 1040;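 active = inhibition above the campaign mean inhibition of all tested compounds plus 3 SD, cut at about 20% in these data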;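 note: 0% = DMSO wells given NPY plus isoproterenol and 100% = isoproterenol alone without NPY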
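Test system – HEK293 Y1/CNG channel cell line · Also added – NPY agonist 25 nM, then isoproterenol 1 µM plus Ro 20-1724 25 µM · Compound dosing – one concentration, 3.6 µM, in 0.4% DMSO · Schedule – compound incubation 1 h at room temperature, readout 45 min post-stimulation · Technique – fluorescence, membrane potential probe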
NPY-Y1 PAM-ag = potentiators or agonists of human neuropeptide Y receptor Y1; activation, % at 3.6 µM; NPY-Y1 expressing cells, potentiator/agonist activation; 0.37% of 220,000 active; in the data active = activation above about 33%, passing the limit was not always enough;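 note: cells stimulated with NPY at EC10 then isoproterenol at EC100; 0% = low agonist plus stimulus and 100% = saturating agonist plus stimulus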
NPY-Y2 pot conf = confirmation of human NPY-Y2 receptor potentiators or agonists; shares compounds with NPY-Y2 PAM-ag; cell-based NPY-Y2 potentiator/agonist assay; activation, % at 3.6 µM; 20% of 450 active; in the data active = activation above about 33%
NPY-Y1 counter = NPY-Y1 potentiation or agonism as NPY-Y2 counter-screen. shares compounds with NPY-Y2 PAM-ag. Y1 HEK293-CNG cells, membrane potential fluorescence. activation, % at 3.6 µM. 20% of 450 active. AID 1651; in the data active = activation above about 45%;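 note: cells stimulated with submaximal NPY then isoproterenol with phosphodiesterase inhibitor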
NPY-Y1 agonist 2 = counter-screen for NPY-Y2 potentiators: agonists of human NPY-Y1 | 37% of 450 active | shares compounds with NPY-Y2 PAM-ag | activation, % at 3.6 µM | HEK293 Y1-CNGC, membrane potential fluorescence, agonism;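 active = activation above the mean of DMSO-only control wells plus 3 SD, cut at about 18% in these data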;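 note: cells stimulated with 1 µM isoproterenol plus the PDE inhibitor Ro 20-1724; 0% = isoproterenol with DMSO and no NPY and 100% = 40 nM NPY; Y1 agonists lower the membrane potential dye signal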
CNGC inhibitor = counter-screen for NPY-Y2 potentiators: inhibitors of CNG channel activity. shares compounds with NPY-Y2 PAM-ag. inhibition, % at 3.6 µM. 32% of 450 active. HEK293-CNG parental, isoproterenol cAMP, membrane potential fluorescence;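 active = inhibition above the control-well mean plus 3 SD of those wells, cut at about 22% in these data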;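 note: 0% = DMSO with isoproterenol and 100% = DMSO without isoproterenol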
NPY-Y2 ag 2 = NPY-Y2 agonism, counter-screen for Y2 potentiators. shares compounds with NPY-Y2 PAM-ag. HEK293 Y2/CNGC cells, membrane potential fluorescence, agonist mode. activation, % at 3.6 µM. 56% of 450 active;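 active = activation above the mean of solvent-only control wells plus 3 SD, cut at about 10% in these data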;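 note: cells stimulated by isoproterenol with no NPY added so direct agonism is tested; 0% = DMSO with isoproterenol alone and 100% = NPY at EC100 plus isoproterenol; agonism lowers probe fluorescence through less cAMP and CNG channel opening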
Active calls of the source: *; nt = not tested or not shown.

SMILES | EP2 mod | NPY-Y2 PAM-ag | EP2 antag | NPY Y2 blocker | NPY Y1 blocker | NPY-Y1 PAM-ag | NPY-Y2 pot conf | NPY-Y1 counter | NPY-Y1 agonist 2 | CNGC inhibitor | NPY-Y2 ag 2
COc1cc(S(=O)(=O)n2cnc(C)c2)ccc1Br | 8.1 | -2.4 | 7.3 | nt | 1.7 | 0.6 | nt | nt | nt | nt | nt
Cc1noc(C)c1CSc1nc2ccccc2n1C | -4.2 | 6.5 | 7.1 | -0.7 | 4.1 | 11.1 | nt | nt | nt | nt | nt
CC1CCN(C(=O)C2CCN(S(=O)(=O)c3ccc(Cl)cc3)CC2)CC1 | -55.7 | nt | 16.1 | nt | nt | nt | nt | nt | nt | nt | nt
O=C(O)c1ccc(OCc2cn3ccccc3n2)cc1 | 16.0 | 101.2* | 3.6 | nt | nt | 9.2 | 2.4 | 6.8 | -1.0 | 3.0 | 13.2*
Cc1cc2cc(C#N)c(NCCNC(=O)Cc3cccs3)nc2cc1C | -30.3 | nt | 12.0 | nt | nt | nt | nt | nt | nt | nt | nt
COCCNC(=O)Cn1c(-c2cccs2)cc2cccnc21 | -17.5 | nt | 3.4 | nt | nt | nt | nt | nt | nt | nt | nt
O=C(NCCCN1CCN(c2ccccc2F)CC1)C1CCN(S(=O)(=O)N2CCOCC2)CC1 | 11.1 | 3.9 | 5.2 | 1.8 | -1.2 | 5.0 | nt | nt | nt | nt | nt
COc1cccc(-c2nnc(SCc3ccc(C#N)cc3)n2Cc2ccco2)c1 | 13.9 | -3.5 | 18.1 | 6.0 | 12.9 | -7.5 | nt | nt | nt | nt | nt
Cc1cc(N)n2ncc(-c3ccc(Cl)cc3)c2n1 | 10.4 | 37.1* | 0.9 | -5.6 | -14.3 | 47.9 | 32.5 | 51.8* | 39.8* | 38.6* | 43.7*
N#Cc1ccsc1NC(=O)c1ccc(Cl)c([N+](=O)[O-])c1 | -18.8 | 50.7* | 10.2 | nt | nt | -7.8 | -8.3 | -44.1 | -33.0 | -15.2 | 9.6
Cc1ccc(-c2c[nH]c(=S)n2-c2ccccc2)cc1 | 13.9 | 4.3 | 7.7 | nt | 4.7 | 9.2 | nt | nt | nt | nt | nt
Cc1ccc(Nc2nc(-c3ccncc3)cs2)cc1 | -16.2 | 35.6* | 3.8 | nt | -15.1 | 31.3 | 34.7* | 47.6* | 60.2* | 48.8* | 45.8*
Nc1cc(-c2ccc(Br)cc2)nn1Cc1ccccc1 | -54.1 | 36.1* | 5.2 | nt | -4.5 | 30.6 | 16.0 | -8.4 | 8.2 | 10.6 | 27.5*
Fc1ccc(Nc2nc(-c3cccnc3)cs2)cc1 | 14.1 | 33.7* | 5.5 | nt | -12.7 | 33.5 | 34.8* | 58.1* | 58.6* | 43.1* | 43.4*
CCn1c(=NC(=O)CSC(C)=O)sc2cc(OC)ccc21 | 24.4 | 34.3* | 13.2 | -7.5 | -9.0 | 45.9 | 22.9 | 27.7 | 42.6* | 28.6* | 41.3*
COc1ccc(NS(=O)(=O)c2ccc(OC)c(N(C)S(=O)(=O)c3ccc(Cl)cc3)c2)cc1 | -0.6 | 35.1* | 20.4 | 3.2 | 3.5 | -9.9 | -2.0 | -30.9 | -22.2 | -8.6 | -2.9
COc1ccc(S(=O)(=O)n2nc(-c3cc(OC)c(OC)c(OC)c3)cc2N)cc1OC | 14.8 | -1.9 | 8.8 | 3.9 | -2.7 | -2.7 | nt | nt | nt | nt | nt
CCCC(c1nnnn1C(C)(C)CC)N1CCN(Cc2ccccc2)CC1 (centres undefined) | 0.1 | nt | 14.3 | nt | nt | nt | nt | nt | nt | nt | nt
CC(Sc1nnc(COc2ccc3ccccc3c2)n1C)C(=O)Nc1ccccc1 (centres undefined) | -35.0 | nt | 10.8 | nt | nt | nt | nt | nt | nt | nt | nt
O=C(NCCCn1ccnc1)Nc1ccc(Cl)cc1 | -2.0 | 103.4* | 8.9 | -0.6 | -2.2 | 32.2 | 4.9 | 10.4 | 0.4 | 7.0 | 10.6*

Assay outcomes from PubChem.
